The source of these data is ChEMBL document CHEMBL1949512, “RO4383596, an orally active KDR, FGFR, and PDGFR inhibitor: synthesis and biological evaluation” (Bioorg Med Chem, 2005).

The subject of series [1] is Mus musculus. Briefly: Dose normalized AUC in C57/BL6 mouse at 50 mg/kg, po bid for 5 days. The series is classed as ADME, organism-based. Further details: dose 50 mg/kg, route oral. As to conditions: in vivo, 120 h. The essentials: (§1)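 Female C57/BL6 mice were dosed orally twice daily for 5 days with a suspension in 2% Klucel LF/0.1% Tween 80 in water. Six mice per dose were split into two subgroups of three, each sampled at alternate time points. Retro-orbital blood was taken at 0, 1, 4 and 8 h post-dose into EDTA, and plasma was analysed by LC-MS/MS. Parameters come from mean concentrations; AUC0–8h by linear trapezoidal rule; Cmax and Tmax as observed.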

For series [2], the system named is Mus musculus. Briefly: Antiangiogenic activity in C57/BL6 mouse cornea assessed as inhibition of bFGF-induced angiogenesis at 25 mg/kg, po bid for 5 days by corneal pocket assay relative to control. The class given is functional. Particulars: 120 h. The essentials:
(§2)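 bFGF-impregnated pellets were implanted in corneas of female C57/BL6 mice aged 5–7 weeks. Oral dosing twice daily began the same day for 5 days. The neovascularized area was quantitated against vehicle-treated animals (2% Klucel LF, 0.1% Tween 80 in water).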

Series [3] is described as follows: Volume of distribution at steady state in athymic nude mouse at 10 mg/kg, iv. The series is classed as ADME, organism-based. Further details: dose 10 mg/kg, route intravenous. Particulars: in vivo, read-out: Vdss. The essentials: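 Athymic nude mice given single 10 mg/kg iv dose in 2% DMA, 10% PEG400, 88% of 40% HPBCD in water, 0.2 mL. Blood at 1, 5, 15, 30 min and 1, 2, 4, 8, 16, 24 h; EDTA plasma, LC-MS/MS. Composite Vdss by non-compartmental analysis.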

Series [4] is described as follows: Cmax in Wistar rat at 50 mg/kg, po. The class given is ADME, organism-based. Further details: dose 50 mg/kg, route oral. Particulars: in vivo. The essentials: (§3)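 Wistar rats received one dose, either iv 5 mg/kg via femoral arterial catheter (2% DMA/10% PEG400/88% of 40% HPBCD) or po 50 mg/kg (2% Klucel LF/0.1% Tween 80). Blood came from an implanted jugular catheter, up to 24 h (iv) or 48 h (po), into EDTA. Plasma LC-MS/MS; individual non-compartmental parameters were averaged.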

The subject of the next series is MDA-MB-435. Briefly: Antiproliferative activity against human MDA-MB-435 cells.
Series [5] has as its system Mus musculus. Description: Antiangiogenic activity in C57/BL6 mouse cornea assessed as inhibition of bFGF-induced angiogenesis at 100 mg/kg, po bid for 5 days by corneal pocket assay relative to control. As to conditions: 120 h. The series is classed as functional. The essentials: as §2
The nature of series [6]: Cmax in C57/BL6 mouse at 100 mg/kg, po bid for 5 days. The class given is ADME, organism-based. Details: dose 100 mg/kg, route oral. Particulars: in vivo. The essentials:
as §1

The nature of series [7]: Clearance in Wistar rat at 5 mg/kg, iv. The series is classed as ADME, organism-based. Details: dose 5 mg/kg, route intravenous. Particulars: in vivo. The essentials:
as §3

A short description of series [8]: Oral bioavailability in Wistar rat at 50 mg/kg. The series is classed as ADME, organism-based. Particulars: in vivo. The essentials:
as §3

Series [9] concerns the target Cyclin-dependent kinase 1/cyclin B1 (Homo sapiens, UniProt P06493). Description: Inhibition of CDK1/cyclin B by IMAP assay. The class given is protein-complex assay. The essentials:
(§4)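 IMAP fluorescence-polarization assay, in which phosphorylated fluorescent peptide substrates bind immobilized metal beads. Reactions ran at ATP three times Km.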

The nature of series [10]: Tmax in C57/BL6 mouse at 25 mg/kg, po bid for 5 days. The series is classed as ADME, organism-based. Further details: dose 25 mg/kg, route oral. Particulars: in vivo. The essentials:
as §1

Series [11] can be described thus: Tmax in C57/BL6 mouse at 50 mg/kg, po bid for 5 days. The series is classed as ADME, organism-based. Further details: dose 50 mg/kg, route oral. Particulars: in vivo. The essentials: as §1
Series [12] addresses Fibroblast growth factor receptor (Homo sapiens, UniProt P22607+P11362+P22455+P21802). Briefly: Inhibition of human recombinant GST-tagged intracellular domain of FGFR using biotin-EEEEYFELV as substrate by HTRF assay. On the technique in general: Time-resolved FRET reads energy transfer from a long-lived donor to a nearby acceptor.
The nature of series [13]: Cmax in C57/BL6 mouse at 50 mg/kg, po bid for 5 days. The class given is ADME, organism-based. Details: dose 50 mg/kg, route oral. As to conditions: in vivo. The essentials:
as §1

Series [14] concerns the target Protein kinase C alpha type (Homo sapiens, UniProt P17252). Briefly: Inhibition of PKCalpha by IMAP assay. The essentials: as §4
The target in series [15] is T1, Serine/threonine-protein kinase Sgk1 (Homo sapiens, UniProt O00141).
T1 sequence (O00141 whole entry): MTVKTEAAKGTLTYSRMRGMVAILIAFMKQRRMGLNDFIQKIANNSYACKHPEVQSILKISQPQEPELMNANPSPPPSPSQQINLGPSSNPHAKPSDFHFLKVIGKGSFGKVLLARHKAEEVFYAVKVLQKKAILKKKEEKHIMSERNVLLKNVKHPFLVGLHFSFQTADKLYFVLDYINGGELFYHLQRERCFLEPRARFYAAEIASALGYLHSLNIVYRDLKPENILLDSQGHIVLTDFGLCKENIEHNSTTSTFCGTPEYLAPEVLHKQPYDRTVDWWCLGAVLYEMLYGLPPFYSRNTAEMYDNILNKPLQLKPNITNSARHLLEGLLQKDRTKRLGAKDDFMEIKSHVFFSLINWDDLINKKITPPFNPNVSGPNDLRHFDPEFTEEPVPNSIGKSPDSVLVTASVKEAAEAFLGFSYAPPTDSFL
Description: Inhibition of SGK.

The nature of series [16]: AUC in Wistar rat at 50 mg/kg, po. The series is classed as ADME, organism-based. Further details: dose 50 mg/kg, route oral. Particulars: plasma. The essentials: as §3
For series [17], the target named is Vascular endothelial growth factor receptor 2 (Homo sapiens, UniProt P35968). Briefly: Inhibition of human recombinant EE-tagged intracellular domain of KDR using biotin-EEEEYFELVAKKKK as substrate by HTRF assay.
Vascular endothelial growth factor receptor 2, sequence (P35968 whole entry, the tested form may be a part): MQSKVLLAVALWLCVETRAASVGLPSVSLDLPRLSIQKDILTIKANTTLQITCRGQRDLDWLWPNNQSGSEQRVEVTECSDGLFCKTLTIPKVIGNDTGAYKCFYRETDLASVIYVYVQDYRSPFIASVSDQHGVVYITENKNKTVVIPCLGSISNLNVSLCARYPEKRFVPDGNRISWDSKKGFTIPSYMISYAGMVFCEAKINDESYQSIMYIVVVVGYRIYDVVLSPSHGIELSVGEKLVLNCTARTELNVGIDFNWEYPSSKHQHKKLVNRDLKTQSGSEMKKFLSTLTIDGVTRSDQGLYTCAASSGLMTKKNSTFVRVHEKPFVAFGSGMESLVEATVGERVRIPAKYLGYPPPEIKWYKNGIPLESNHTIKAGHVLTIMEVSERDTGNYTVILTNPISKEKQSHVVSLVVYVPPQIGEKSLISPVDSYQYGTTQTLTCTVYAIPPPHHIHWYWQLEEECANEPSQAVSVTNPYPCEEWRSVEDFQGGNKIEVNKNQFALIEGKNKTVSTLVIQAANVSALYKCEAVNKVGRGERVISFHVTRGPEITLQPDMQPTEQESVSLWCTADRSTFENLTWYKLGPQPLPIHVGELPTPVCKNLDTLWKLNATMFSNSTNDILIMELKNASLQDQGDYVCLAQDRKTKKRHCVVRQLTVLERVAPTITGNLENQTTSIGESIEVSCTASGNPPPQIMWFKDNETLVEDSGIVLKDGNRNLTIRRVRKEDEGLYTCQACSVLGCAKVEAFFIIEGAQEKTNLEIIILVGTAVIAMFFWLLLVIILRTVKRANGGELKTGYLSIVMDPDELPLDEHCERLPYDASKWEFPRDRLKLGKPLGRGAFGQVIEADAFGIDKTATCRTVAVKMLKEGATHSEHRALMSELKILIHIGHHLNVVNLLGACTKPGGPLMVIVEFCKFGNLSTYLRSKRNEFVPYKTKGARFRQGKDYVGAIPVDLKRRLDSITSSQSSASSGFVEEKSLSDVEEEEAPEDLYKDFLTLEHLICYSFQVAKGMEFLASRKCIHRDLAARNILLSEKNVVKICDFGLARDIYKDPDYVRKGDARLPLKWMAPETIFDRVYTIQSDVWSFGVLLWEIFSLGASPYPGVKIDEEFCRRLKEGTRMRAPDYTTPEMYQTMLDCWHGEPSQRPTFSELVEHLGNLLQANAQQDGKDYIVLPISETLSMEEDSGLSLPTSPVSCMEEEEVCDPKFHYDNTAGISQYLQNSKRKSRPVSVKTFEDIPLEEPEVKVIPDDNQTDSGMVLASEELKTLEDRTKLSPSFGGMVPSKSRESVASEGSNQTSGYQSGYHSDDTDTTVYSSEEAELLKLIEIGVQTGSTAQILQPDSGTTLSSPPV
Series [18] concerns Mus musculus. Description: Dose normalized AUC in […] mouse at 100 mg/kg, po. The class given is ADME, organism-based. As to conditions: in vivo. Further details: dose 100 mg/kg, route oral. The essentials:
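A separate group of female mice received one 100 mg/kg oral dose. Median PK parameters were calculated for that cohort.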

A short description of series [19]: AUC in Wistar rat at 5 mg/kg, iv. The series is classed as ADME, organism-based. Details: dose 5 mg/kg, route intravenous. Particulars: plasma. The essentials:
as §3

Molecules are shown by their SMILES.

Cyclin-dependent kinase 1/cyclin B1, sequence (P06493 whole entry): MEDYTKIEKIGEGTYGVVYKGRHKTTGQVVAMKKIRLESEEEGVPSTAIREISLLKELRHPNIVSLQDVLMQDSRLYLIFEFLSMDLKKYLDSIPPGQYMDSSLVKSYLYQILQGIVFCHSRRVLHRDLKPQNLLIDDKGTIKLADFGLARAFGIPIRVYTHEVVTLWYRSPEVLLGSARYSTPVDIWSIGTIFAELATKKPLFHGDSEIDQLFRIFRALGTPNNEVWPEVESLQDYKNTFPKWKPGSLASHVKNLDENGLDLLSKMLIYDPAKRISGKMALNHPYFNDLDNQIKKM
Cyclin-dependent kinase 1/cyclin B1, sequence (P14635 whole entry, further chain): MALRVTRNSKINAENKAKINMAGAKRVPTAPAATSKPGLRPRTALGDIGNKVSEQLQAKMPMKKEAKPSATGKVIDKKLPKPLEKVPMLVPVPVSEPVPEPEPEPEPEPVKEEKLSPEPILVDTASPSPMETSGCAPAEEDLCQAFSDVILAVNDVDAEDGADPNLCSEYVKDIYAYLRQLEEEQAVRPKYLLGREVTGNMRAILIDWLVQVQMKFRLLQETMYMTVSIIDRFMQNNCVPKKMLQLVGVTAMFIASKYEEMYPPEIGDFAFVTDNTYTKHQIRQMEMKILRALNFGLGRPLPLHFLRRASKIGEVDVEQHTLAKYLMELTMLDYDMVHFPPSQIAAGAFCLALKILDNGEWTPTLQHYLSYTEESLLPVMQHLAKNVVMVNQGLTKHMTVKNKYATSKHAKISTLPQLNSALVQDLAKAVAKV

The term inhibition in vivo denotes the share of the control response that was lost under treatment. One may read the Cmax as the peak of the concentration-time curve. The IC50 is the concentration at which inhibition is half-maximal. As a reminder, the clearance is a measure of how efficiently the substance is removed, as volume per time. Read a low clearance as a low capacity for elimination. Usually bioavailability stands for dose-corrected exposure relative to a reference, in per cent. Low readings indicate poor availability, high ones good availability. A word on the Tmax: it is the time from dosing to the highest level. What is called AUC is concentration integrated over time. Low values mean low exposure, high ones high exposure. `COc1ccc(N2Cc3cnc(Nc4ccccc4)nc3N([C@@H]3CC[C@@H](O)C3)C2=O)cc1` (racemic): the figures for the AUC/dose with Mus musculus [1] and in the series with Mus musculus [18] were 1510 ng·h/mL/mg/kg and 1458 ng·h/mL/mg/kg, respectively. Besides, the inhibition in vivo at 25 mg/kg with Mus musculus [2] is 72%. Besides, in series [3], the Vd stood at 1.9 L/kg. The Cmax in series [4] worked out at 7180 ng/mL; in series [6] it was 47700 ng/mL; in series [13] it was 28400 ng/mL. In addition, the 50% inhibitory concentration (IC50) with MDA-MB-435 was 4.2 µM; in series [9], greater than 125 µM; in series [12], 29 nM; in [14], greater than 125 µM; in series [15], greater than 125 µM; in series [17] it was 44 nM. Also, the inhibition in vivo at 100 mg/kg with Mus musculus [5] was 97%. In series [7], the clearance was 23.1 mL/min/kg. In series [8], this compound showed a bioavailability of 65%. For the same compound, the time of peak concentration (Tmax) in series [10] and in series [11] was 30 min throughout. The AUC in series [16] was 26500 ng·h/mL; in series [19] it was 4010 ng·h/mL.
